Screening results deposited in PubChem BioAssay by Sanford-Burnham Center for Chemical Genomics.
Most compounds without a hit are left out; they make up all but 3.9% or so of the library.
tim23-1 inh – tim23-1 yeast growth inhibition | S. cerevisiae tim23-1 growth, BacTiter-Glo luminescence, 24 h | inhibition, % at 20 µM | 330,000 tested, 1.3% active | AID 463212;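 active = growth inhibition of the mutant yeast at or above 50%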;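 also: temperature-sensitive mutant grown at 25 °C; plate controls were DMSO-treated mutant yeast for no effect and medium wells lacking yeast for full effect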
CHOP UPR activ – apoptotic UPR (CHOP) activation | activation, % at 10 µM | 330,000 tested, 0.34% active | CHO-CHOP luciferase reporter, luminescence; percent of tunicamycin response over DMSO baseline;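 active = at 10 µM dose, activation of 40% or more, normalized to positive control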;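 also: 100% = tunicamycin at 10 µg/mL and 0% = DMSO alone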
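measured by = luciferase luminescence | assay system = CHO-CHOP cells, stable luciferase reporter of PERK-eIF2a-CHOP signalling | amount = 500 reporter cells seeded per well | timing = 6 h compound exposure at 37 °C after overnight seeding | controls = positive tunicamycin 10 µg/mL, negative DMSO alone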
tim10-1 inh – growth inhibitors of tim10-1 mutant yeast; inhibition, % at 20 µM; 330,000 tested, 2.2% active; S. cerevisiae tim10-1 ts strain growth, BacTiter-Glo, 24 h;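 active = inhibition of at least 40%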;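 also: mutant grown at 25 °C; 0% = DMSO wells with yeast and 100% = wells holding no yeast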
TIM10 inh – inhibits growth of TIM10 yeast strain; S. cerevisiae TIM10 strain growth, BacTiter-Glo luminescence, 24 h; inhibition, % at 10 µM; 330,000 tested, 1.4% active;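 active = inhibition of 40% or more at the single tested concentration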;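 also: wild-type TIM10 isogenic control strain grown at permissive 25 °C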
UPR XBP1 act – adaptive UPR (XBP1) activation; CHO-XBP1 luciferase reporter, IRE1-XBP1 UPR activation, luminescence; percent of tunicamycin response, DMSO as zero; activation, % at 20 µM; 330,000 tested, 0.33% active; AID 463104;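 active = versus positive control, 20 µM dose yields 30% or more activation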;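 also: 100% = tunicamycin at 10 µg/mL and 0% = DMSO only wells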
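Assay system: CHO-XBP1 luciferase reporter cells; Schedule: 6 h treatment, 37 °C; Detection: glow luminescence from Steady-Glo reagent; Benchmarks: high control tunicamycin 10 µg/mL final, low control DMSO vehicle only.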
UPR XBP1 confirm – adaptive UPR (XBP1) activation, confirmed. shares compounds with UPR XBP1 act. 1,000 tested, 63% active. CHO-XBP1 IRE1-XBP1 luciferase reporter, luminescence. activation, % at 20 µM. AID 485299;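 active = reporter signal at least 30% of the positive control's activation in two or more of four replicate wells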;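 also: plate controls were DMSO negative control for no effect and tunicamycin 10 µg/mL positive control for full effect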
Numbers without * were called inactive; nt = not tested or not shown.

SMILES | tim23-1 inh | CHOP UPR activ | tim10-1 inh | TIM10 inh | UPR XBP1 act | UPR XBP1 confirm
CCC[C@H](CN[C@@H](CNC)[C@H](C)CC)NCCc1cc(C(F)(F)F)cc(C(F)(F)F)c1 | -9 | 36 | 13 | 12 | 52* | 22
Cc1ccc(OCC(=O)N2CCc3ccccc32)cc1 | 20 | 2 | 17 | 2 | 1 | nt
O=c1[nH]c(C2CCN(S(=O)(=O)/C=C/c3ccccc3)CC2)nc2c1nnn2Cc1ccccc1 | 10 | 1 | -8 | 15 | -7 | nt
CCNC(=S)Nc1ccc2c(c1)oc1ccccc12 | 2 | 5 | -7 | 17 | 5 | nt
CCOc1ccc(C(=O)O/N=C(\N)c2ccc([N+](=O)[O-])cc2)cc1OCC | 13 | 3 | 28 | 2 | 1 | nt
Oc1ccc(/C=N\Nc2cc(N3CCOCC3)nc(N3CCOCC3)n2)c(O)c1 | 8 | 4 | 3 | 7 | 2 | nt
COc1ccc(Nc2ncnc3sc(C)cc23)c(OC)c1 | 17 | 5 | 6 | -8 | 30* | 1
O=c1cc(CN2CCN(c3ccccc3)CC2)c2cc(O)c(-c3ccccc3)cc2o1 | 9 | 16 | 0 | 2 | 60* | 113*
O=C(N/N=C/C(Br)=C\c1ccccc1)c1n[nH]c2c1CCC2 | 37 | 5 | 18 | 34 | 35* | 36*
COc1ccc(OCC(=O)Sc2ccc(C)cc2)cc1 | 15 | 7 | 14 | 3 | 35* | 8
CC(CCc1ccccc1)NC(=O)COC(=O)c1ccc([N+](=O)[O-])cc1 (configuration not stated) | 2 | 0 | -7 | 16 | -2 | nt
S=C(NCc1ccccc1)NCc1ccccc1Cl | 46 | 1 | 16 | 12 | -3 | nt
Cc1ccc2nc(Nc3nc(-c4ccccc4)cc(=O)[nH]3)nc(C)c2c1 | -18 | 5 | -18 | -6 | 67* | 72*
COc1ccccc1/C=C(/NC(=O)c1ccccc1)C(=O)NCCN1CCOCC1 | -8 | 1 | -21 | -3 | -4 | nt
O=C(NCc1ccc(Cl)cc1)c1cc(S(=O)(=O)N2CCCCC2)c[nH]1 | -9 | -2 | 11 | -3 | -3 | nt
N#Cc1cc2c(cc1NC(=O)CCn1cnnn1)OCO2 | -6 | -1 | -6 | -5 | -2 | nt
CCC1CCc2c(sc3nc(SCC(=O)NCc4ccco4)n(-c4ccccc4)c(=O)c23)C1 (configuration not stated) | 2 | 3 | 4 | 4 | 43* | 70*
CC(C)=CCCC1(C)C=Cc2c(c(C)cc3c2[nH]c2cc(O)ccc23)O1 (configuration not stated) | 22 | 4 | 21 | -3 | 63* | 67*
Cc1cccc(C)c1NC(=O)CSc1nc(C)c(CC(=O)c2ccc(Br)cc2)c(C)c1C#N | -2 | 2 | -6 | 2 | 23 | nt
NC(=O)c1ccccc1OCC(=O)N1CCc2ccccc2C1 | -10 | 5 | -3 | -6 | 5 | nt
Nc1ccc(C(=O)N2N=C(c3ccccc3)CC2(O)C(F)(F)F)cc1 (configuration not stated) | 50 | 2 | 29 | 18 | -1 | nt
COc1ccc(C(CNC(=O)c2cc3ccccc3cc2O)N2CCOCC2)cc1 (configuration not stated) | 48 | 0 | 26 | 1 | -1 | nt
CCOC(=O)C1=C(O)/C(=C/c2cc(OC)c(OC)c(OC)c2)SC1=Nc1ccc(OC)cc1 | 8 | 4 | 7 | 15 | 36* | 18
c1ccc(-c2csc(N3CCCCCC3)n2)cc1 | 19 | 5 | 10 | 18 | 1 | nt
c1ccc(-[n+]2nc(Nc3cccc4ccccc34)sc2-c2c3ccccc3cc3ccccc23)cc1 | 17 | 14 | 25 | 7 | 1 | nt
SMILES | tim23-1 inh | CHOP UPR activ | tim10-1 inh | TIM10 inh | UPR XBP1 act | UPR XBP1 confirm
COc1ccc(CN2CCN(Cc3ccc(CO)o3)CC2CCO)cc1C (configuration not stated) | 3 | 1 | 11 | -4 | -4 | nt
COc1ccc(C(C(=O)NC(C)(C)C)N(C(=O)CNC(=O)c2cccs2)c2cccnc2)cc1OC (configuration not stated) | 17 | 0 | 7 | -4 | 0 | nt
O=C(Oc1c(-c2ccccc2)c(=O)n2c3c(cccc13)CC2)c1ccc(Cl)cc1 | 48 | 3 | 33 | 25 | 0 | nt
CC(Nc1ccc2ccccc2c1)C(=O)N/N=C/c1ccncc1 (configuration not stated) | 27 | 0 | 17 | 7 | 2 | nt
OCCCn1c(C2CCCN2c2nc(-c3ccc(F)cc3)cs2)nc2cc(Cl)c(N3CCCCC3)cc21 (configuration not stated) | -9 | 0 | -14 | -10 | 100* | 48*
Cc1ccc(Nc2nc(NCCO)c3ccccc3n2)cc1C | 25 | 14 | 16 | 27 | 39* | 39*
O=C(Nc1cccnc1)c1sc(Nc2ccccc2F)nc1-c1ccccc1 | -30 | 4 | -26 | -7 | 38* | 23
CC(=O)N1CCN(S(=O)(=O)c2cccc(C(=O)NC3CC3)c2)CC1 | -6 | -3 | -15 | 5 | -1 | nt
CC(=O)Oc1ccc(C(=O)N2c3ccccc3NC(=O)C2C)cc1 (configuration not stated) | 1 | 2 | 2 | -7 | -3 | nt
O=C1NC(=Nc2ccc(O)cc2)S/C1=C\C=C\c1ccco1 | -23 | 4 | -10 | 1 | 31* | 4
C/C(=N\NC(N)=S)C1=CCC2C3CC[C@H]4CC(O)CC[C@]4(C)C3CC[C@]12C (some centres not stated) | -25 | 21 | 2 | -19 | 41* | 10
Cc1ccc(C(=O)NC(=S)N(C)C2CCCCC2)cc1Br | 8 | 3 | 25 | 19 | -2 | nt
CCOc1ccc(C(=O)Nc2cc(C)c3c(=O)oc4ccccc4c3n2)cc1 | 5 | 0 | -7 | 11 | 52* | 2
O=C(Cn1c2ccccc2c(=O)c2cc([N+](=O)[O-])ccc21)Nc1ccccc1Cl | -11 | 29 | 27 | 5 | 118* | 80*
Cc1cccc(C(CC(=O)NCc2ccco2)c2ccccc2)c1O (configuration not stated) | 18 | 0 | -4 | 4 | -5 | nt
O=C(c1ccc2c(c1)[nH]c(=S)n1c3ccccc3nc21)N1CCN(c2cccc(Cl)c2)CC1 | 10 | 1 | 19 | 14 | 33* | 54*
COc1ccc(-c2csc(NC(=S)NC(=O)/C=C/c3ccccc3)n2)cc1Br | 2 | 5 | 6 | -8 | 160* | 250*
C=CC[C@@H](CC(=O)N[C@@H](CO)Cc1ccccc1)C(=O)NC[C@@H](OC(=O)[C@@H](CC=C)Cc1ccc(F)cc1)c1ccccc1 | 6 | 5 | 9 | 7 | 32* | 2
CCc1ccccc1NC(=O)C(CC)Sc1nc2cc3c(cc2c(=O)n1Cc1ccco1)OCO3 (configuration not stated) | -3 | 5 | 27 | 6 | 95* | 193*
CCCCCCCCCCOC(=O)Cn1c(COc2ccc(OC)cc2)[n+](C)c2ccccc21 | 26 | 12 | 30 | 33 | 66* | 44*
O=C1CC(=O)NC(SCC(=O)Nc2ccccc2[N+](=O)[O-])=N1 | 1 | 0 | -2 | 3 | -7 | nt
O=C(c1cccc(NS(=O)(=O)c2ccccc2)c1)N1CCCCC1 | 8 | -1 | 2 | 1 | 0 | nt
